In general, IC50 refers to the point on the concentration scale where inhibition reaches its midpoint.

The test system of the test is E. coli BW25113 ΔtolC growth inhibition, OD615. Put plainly: growth inhibitors of E. coli tolC mutant, dose response, strain BW25113 ΔtolC::kan (AID 617). The method, boiled down:
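Test system: E. coli BW25113 ΔtolC::kan bacteria / Buffer or medium: kanamycin-containing LB broth, 50 µg/mL / Compound: serial dilution series of compound / Incubation: bacterial growth with compound for 20 h, 37 °C / Measured by: OD615 / Read-out basis: growth-inhibition IC50 from four-parameter logistic curve, bounds set to 0% and 100%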
Regarding `O=C(CCn1c(=O)oc2ccccc21)N1CCN(C(c2ccccc2)c2ccccc2)CC1`, the IC50 is 29 µM. With `Cc1onc(-c2c(F)cccc2Cl)c1C(=O)Nc1nc2c(s1)CCCC2`, the IC50 was 19.4 µM.

For `COc1ccccc1-c1cc(C(=O)NC(C)c2ccccc2)no1` (centres undefined), the IC50 was 37.7 µM. For `c1ccc(-c2csc(N3CCN(c4ccccn4)CC3)n2)cc1` the value was 8.99 µM; for `O=C(NCc1ccccc1)c1c[nH]c2ccc(S(=O)(=O)Nc3ccc4c(c3)OCCO4)cc2c1=O`, 9.4 µM; for `c1ccc(-c2nc(N3CCCCCC3)nc(-n3ccnc3)n2)cc1`, 7.72 µM. The result for `Cc1nn(-c2ccc(F)cc2)c2sc(C(=O)N3CCCCCC3)cc12` reads 20.2 µM; that for `COc1cccc(-c2cc(C(=O)N3C(C)CCCC3C)no2)c1` (centres undefined), 32.8 µM.

Regarding `Cc1ccc2c(c1)c(C)c(C)n2CC(O)Cn1nc(C)c(Br)c1C` (centres undefined), the IC50 was 11.8 µM.

As to `CC(C)C(C(=O)NCc1ccco1)N(C(=O)CNS(=O)(=O)c1ccc(Cl)cc1)C1CCCC1` (centres undefined), the IC50 was 24.8 µM. For `Cc1ccc(C)c(N2CCN(C(=O)c3ccccc3Br)CC2)c1` the value was 11.2 µM; for `O=S(=O)(NCCSc1ccc(Cl)cc1)c1ccc2c(c1)OCCO2`, 8.89 µM. For `C=C(C)COc1ccc(-c2[nH]ncc2Oc2cccc(OC)c2)c(O)c1` the value was 6 µM. Regarding `N#Cc1ccc(NC(=O)Nc2ccc(Cl)cc2)cc1`, the IC50 was 0.52 µM. For the molecule `CCN1C(=O)CSC1=NC1C2CC3CC(C2)CC1C3` (centres undefined), the IC50 was 33.5 µM. The result for `CCOc1ccccc1-c1nn2c(Cc3ccccc3)nnc2s1` reads 0.76 µM; that for `CCN(c1ccccc1)S(=O)(=O)c1ccc(NCC2COc3ccccc3O2)nc1` (centres undefined), 14.8 µM. For `CCSc1nnc(NC(=O)c2nc(-c3ccccc3)n(-c3ccccc3)n2)s1` the value was 2.23 µM. For `Cc1cccc(-n2ncc3c(NCc4ccc5c(c4)OCO5)ncnc32)c1` the value was 8.94 µM; for `CC1(C)Cc2c(sc3c2c(=N)n(Cc2ccco2)c(=O)n3Cc2ccc(Cl)cc2)CO1`, 13.3 µM; for `O=C(CCCOc1ccc(Cl)cc1Cl)N1CCN(c2ccccn2)CC1`, 6.04 µM. In the case of `Cc1ccc(-n2c(C)cc(C(=O)COC(=O)c3c(C)noc3C)c2C)cc1`, the IC50 was 5.61 µM. With `Cc1ccc(Nc2cc(C)nn2-c2nc(C)cc(=O)[nH]2)cc1`, the IC50 is 0.18 µM. For `CCn1c2ccccc2c2cc(NC(=O)c3ccco3)ccc21` the value was 8.97 µM. Turning to `COC(=O)c1ccsc1NC(=O)CN1CCN(c2ccc(F)cc2)CC1`, the IC50 was 18.5 µM. The result for `CCCCn1c(=O)n(Cc2cccc(F)c2)c(=O)c2c1ncn2Cc1ccco1` reads 14.8 µM; that for `Cc1cc(N2CCCCC2)nc(SCc2ccc(C#N)cc2)n1`, 12.1 µM; that for `O=C(Cc1ccccc1F)Nc1nc(-c2cccs2)cs1`, 6.95 µM. For `CCOc1ccc(S(=O)(=O)Nc2cccc(Cl)c2)cc1` the value was 4.98 µM; for `COc1ccc(-c2noc(CCC(=O)N(C)c3cccc(C)c3)n2)cc1`, 22.7 µM. Take `CCCc1cc(C(=O)Nc2cccc(Cl)c2)no1`: the IC50 is 14.6 µM.

For `O=C(c1ccc(Cl)c(Cl)c1)N(Cc1ccco1)c1ccc(O)cc1`, the IC50 is 3.7 µM.

As for `CC(=O)Nc1nc2ccccc2n1Cc1ccccc1C`, the IC50 was 18.1 µM. The result for `Cc1cc(C)c(C#N)c(N2CCN(CCOc3ccc(Cl)cc3)CC2)n1` reads 10.4 µM. In the case of `Cc1ccc2ccc(S(=O)(=O)n3nc(C)cc3C)cc2c1`, the IC50 was 14.5 µM. With `CCCN(CCC)c1nc(NC2CCN(C(=O)OCC)CC2)nc(OC)n1`, the IC50 was 12.4 µM.

`Cc1nn(-c2ccccc2)c2sc(C(=O)N(CC(=O)NC(C)(C)C)Cc3ccco3)cc12`: the IC50 is 24.2 µM. For `Cc1ccc(O)c(C(=O)CC(=O)c2cccc(F)c2)c1` the value was 11.6 µM; for `CCOC(=O)C1CCN(C(=O)c2oc3ccc(S(=O)(=O)N4CCCCCC4)cc3c2C)CC1`, 21.6 µM; for `CC(C)(C)c1cc(C(F)(F)F)nc(SCCCNC(=O)c2ccco2)n1`, 6.37 µM.

With `COc1ccc2nc(NC(=O)C3CCCN(S(=O)(=O)c4cccs4)C3)sc2c1` (centres undefined), the IC50 was 26 µM. For the molecule `CCC(Sc1nnc(-c2ccc(C)c(Cl)c2)n1CC)C(=O)Nc1nccs1` (centres undefined), the IC50 was 14.9 µM. The result for `N#Cc1c(/N=C/c2ccco2)oc(-c2ccccc2)c1-c1ccccc1` reads 6.78 µM; that for `Clc1ccc(OCCCc2nc(-c3cccnc3)no2)c(Cl)c1`, 17.2 µM.

On to `O=C(NC1CCCCC1)c1nc2c(nnn2Cc2ccccc2Cl)c(=O)[nH]1`, for which the IC50 was 6.11 µM. Turning to `CS(=O)(=O)N1CCc2cc(-c3csc(NC(=O)Cc4cccs4)n3)ccc21`, the IC50 was 21.7 µM. For the molecule `CC(C)c1ccc(-c2nnn(Cc3nc4ccccc4s3)n2)cc1`, the IC50 was 22.8 µM. `CCOC(=O)N1CCc2c(sc(NC(=O)c3ccc(Cl)s3)c2C(N)=O)C1`: the IC50 was 5.13 µM.

Turning to `Cc1ccc(-c2noc(CSc3nnnn3C3CCCCC3)n2)cc1`, the IC50 is 12.9 µM. `CNc1nc(Nc2ccc(C(C)=O)cc2)nc(OC(C(F)(F)F)C(F)(F)F)n1`: the IC50 is 20.1 µM.

Take `c1ccc(Cn2nnnc2C(c2cccs2)N2CCCCCC2)cc1` (centres undefined): the IC50 is 9.47 µM. In the case of `CCOC(=O)c1ccc(N2C(=O)c3n[nH]c(C)c3C2c2ccc(OC)cc2OC)cc1` (centres undefined), the IC50 was 16.8 µM. For `CCC(C(=O)N1CCN(c2cccc(Cl)c2)CC1)c1ccccc1` (centres undefined), the IC50 was 14.2 µM. For `COc1ccc2nc(N3CCC(C)CC3)c(C#N)cc2c1` the value was 28.9 µM; for `Cc1cccc(N2CCN(C(=O)Cc3c(C(=O)O)[nH]c4ccc(Cl)cc34)CC2)c1C`, 7.52 µM; for `CCc1nc(N2CCCCC2C)c2oc3ccccc3c2n1` (centres undefined), 13.6 µM.

Consider `COc1ccc(C/C(O)=C(\C#N)c2nc3ccccc3s2)cc1`, for which the IC50 was 5.12 µM.

`CCCCOc1ccc(S(=O)(=O)Nc2cc(OC)ccc2OC)cc1`: the IC50 is 16.8 µM. Consider `O=c1c2ccccc2n(Cc2ccc(F)cc2)c(=O)n1C1CCCC1`, for which the IC50 was 9.26 µM. `c1ccc(-n2nnnc2Oc2cccc3cccnc23)cc1`: the IC50 is 7.65 µM. Turning to `O=C(NCc1ccco1)c1sc(=S)n2c1[nH]c(=O)c1ccccc12`, the IC50 was 1.26 µM. Take `CN(C)c1ccc(/C=N/n2ncc3ccccc32)cc1`: the IC50 was 34.6 µM. The result for `O=C1CC(O)(C(F)(F)F)Oc2c1ccc1ccccc21` (centres undefined) reads 1.19 µM. On to `Cc1noc(C)c1COC(=O)c1cc(C)n(-c2ccccc2)c1C`, for which the IC50 is 11.5 µM. Consider `CCOC(=O)c1c(NC(=O)CSc2nnc(C)c(=O)[nH]2)sc2c1CCC2`, for which the IC50 was 10.6 µM. As to `COc1ccc(C2CC(c3ccccc3)n3nc(NC(=O)c4cccs4)nc3N2)cc1` (centres undefined), the 50% inhibitory concentration (IC50) was 8.18 µM. As to `O=C(c1cccc(COc2ccc(Cl)cc2Cl)c1)N1CCN(c2ccccn2)CC1`, the IC50 is 3.82 µM. Consider `S=C(c1ccc(-c2ccc(Cl)c(Cl)c2)o1)N1CCOCC1`, for which the IC50 was 11.2 µM. Regarding `O=c1[nH]c2ccc(S(=O)(=O)N3CCN(c4ccccc4F)CC3)cc2s1`, the IC50 is 57 µM. The result for `CC(C)c1nc(N2CCOCC2)c(C#N)c2c1CCCC2` reads 18 µM; that for `Fc1ccc(-n2c(Cc3ccccc3)nnc2SCc2nc(-c3cccs3)no2)cc1`, 19.1 µM.

Consider `CC1CCCc2sc3nc(NCc4ccco4)n4ncnc4c3c21` (centres undefined), for which the IC50 was 11.6 µM. On to `CCOC(=O)C1CCCN(c2ncnc3c2cnn3-c2ccc(Cl)cc2)C1` (centres undefined), for which the IC50 is 9.92 µM. Consider `COc1ccc(NC(=O)N(C2CCCCC2)C(C)c2ccco2)c(OC)c1` (centres undefined), for which the IC50 is 15 µM. For `CCn1c(C(=O)NCCCc2ccccc2)cc2sccc21`, the IC50 is 8.52 µM. For `Cn1c(=O)n(CCCOc2ccc(Br)cc2)c2ccccc21` the value was 13.8 µM.

Regarding `CCCN(CCC)S(=O)(=O)c1ccc(C(=O)Nc2nnc(-c3cccc(OC)c3)o2)cc1`, the IC50 was 0.26 µM.

Consider `O=c1c2cc3ccccc3n2cnn1Cc1ccccc1F`, for which the IC50 was 17.2 µM. As for `N#Cc1nc(COc2ccc(F)cc2)oc1N1CCN(Cc2ccccc2)CC1`, the IC50 is 14.4 µM. Take `O=C(Nc1scc(-c2cccs2)c1C(=O)O)c1cccs1`: the IC50 was 10.5 µM. The result for `CCOc1cc(-c2c(C#N)c(N)nc3c2CCCC3C)ccc1O` (centres undefined) reads 6.26 µM; that for `CCOC(=O)c1cc(CC)sc1NC(=O)Cc1ccsc1`, 10.3 µM; that for `Cc1ccc(C)c(N2CCN(C(=O)c3cc4sccc4n3C)CC2)c1`, 15.1 µM. The result for `Cc1ccccc1-c1nc(CS(=O)(=O)CC(=O)N2CCc3ccccc3C2)c(C)o1` reads 31.7 µM. With `O=C1c2[nH]nc(-c3ccccc3O)c2C(c2ccccc2)N1Cc1ccco1` (centres undefined), the IC50 is 2.45 µM. The result for `Cc1cc(N2CCCCC2)n2ncc(-c3ccccc3)c2n1` reads 17.3 µM.

Turning to `Oc1cccc(Nc2nc(NCC3CCCO3)c3ccccc3n2)c1` (centres undefined), the IC50 was 4.68 µM. The result for `CCCCn1c(NC(=O)c2ccccc2)c(C#N)c2nc3ccccc3nc21` reads 2.79 µM. For `O=S(=O)(Nc1nc2ccccc2s1)c1ccc(Br)s1` the value was 3.88 µM. Turning to `CN(C)c1ccc(-c2nn3c(-c4ccncc4)nnc3s2)cc1`, the IC50 was 13.6 µM. As for `COc1cc(-c2nc(Cc3ccccc3Cl)no2)cc(OC)c1OC`, the IC50 was 11.5 µM. The result for `CC(=Nc1ccc(O)cc1)c1sc2ccccc2c1O` reads 0.89 µM. The result for `O=c1c(-c2nc3ccccc3o2)c2oc3ccccc3n2c2ccccc12` reads 17.6 µM; that for `OC(COc1ccc(Cl)c2ccccc12)CN1CCN(c2ccccn2)CC1` (centres undefined), 11.6 µM; that for `COc1ccc(-c2n[nH]c(C(F)(F)F)c2-c2cc3ccccc3o2)c(O)c1`, 1.99 µM.

`COc1nc(N(c2ccccc2)c2ccccc2)nc(-n2ccnc2)n1`: the IC50 was 5.65 µM. For `Cn1c(C(=O)N2CCc3ccccc3C2)cc2oc3ccccc3c21`, the IC50 is 7.81 µM. For `CCOC(=O)N1CCC(c2cc(=O)n3[nH]c(C)c(-c4ccc(F)cc4)c3n2)CC1` the value was 1.68 µM. For `CCCc1nc2sc3ccccc3c(=O)c2c(=O)n1Cc1ccco1` the value was 5.73 µM.

Source of the values: PubChem BioAssay AID617 (SRMLSC, 2007).
